Publication PMC5797669 (Cellular signalling, 2016)
Where no end group is shown, it is not given here.

Tests used:
[1] = biological target: hY4R point mutant S^7.100/103A, C-terminally fused to RLuc8 (human) (UniProt P50391); experiment: FRET or BRET
[2] = biological target: hY4R point mutant E^7.78/79/81A, C-terminally fused to RLuc8 (human) (UniProt P50391); experiment: FRET or BRET
[3] = biological target: hY4R deletion mutant Δ7.78, C-terminally fused to RLuc8 (human) (UniProt P50391); experiment: FRET or BRET
[4] = biological target: hY4R deletion mutant Δ7.93, C-terminally fused to RLuc8 (human) (UniProt P50391); experiment: FRET or BRET
[5] = biological target: hY4R point mutant S^7.80/86A, C-terminally fused to RLuc8 (human) (UniProt P50391); experiment: FRET or BRET
[6] = biological target: hY4R point mutant S^7.93/96A, C-terminally fused to RLuc8 (human) (UniProt P50391); experiment: FRET or BRET
[7] = biological target: hY4R deletion mutant Δ7.97, C-terminally fused to RLuc8 (human) (UniProt P50391); experiment: FRET or BRET
[8] = biological target: hY4R point mutant T^7.87/90A, C-terminally fused to RLuc8 (human) (UniProt P50391); experiment: FRET or BRET
hY4R S^7.100/103A = hY4R S^7.100/103A (Homo sapiens, UniProt P50391, S369A/S372A); experiment: TAMRA-hPP ligand uptake by fluorescence microscopy; format: cell-based; conditions: HEK293, 100 nM, 60 min, acidic wash pH 3.0, Mean ± S.E.M., n ≥ 4
In short: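 HEK293 cells on slides at 70–80% confluence, transfected (Lipofectamine 2000) with 1 µg receptor plasmid. Next day, starved 30 min at 37 °C in Opti-MEM, optionally with Hoechst33342. […] Intracellular fluorescence quantified per cell, ≥10 cells per experiment.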

hY4R point mutants = experiment: [^125I]-hPP cell surface binding assay; design: species or system human; conditions: all point mutants; HEK293; compared to WT (set to 100%)
In short: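 EYFP-fused receptor constructs transiently expressed in HEK293: 7 µg receptor DNA per 6-well by Lipofectamine 2000. Cells re-seeded next day into poly-D-lysine-coated 48-well plates and grown to confluence. Specific [125I]-hPP binding of each mutant expressed relative to wild-type receptor specific binding.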

[9] = biological target: N-terminally HA-tagged hY4R wild type fused to enhanced yellow fluorescent protein (human, UniProt P50391 1-375); experiment: radioligand binding
Sequence of N-terminally HA-tagged hY4R wild type fused to enhanced yellow fluorescent protein (P50391 whole entry, the tested form may be a part): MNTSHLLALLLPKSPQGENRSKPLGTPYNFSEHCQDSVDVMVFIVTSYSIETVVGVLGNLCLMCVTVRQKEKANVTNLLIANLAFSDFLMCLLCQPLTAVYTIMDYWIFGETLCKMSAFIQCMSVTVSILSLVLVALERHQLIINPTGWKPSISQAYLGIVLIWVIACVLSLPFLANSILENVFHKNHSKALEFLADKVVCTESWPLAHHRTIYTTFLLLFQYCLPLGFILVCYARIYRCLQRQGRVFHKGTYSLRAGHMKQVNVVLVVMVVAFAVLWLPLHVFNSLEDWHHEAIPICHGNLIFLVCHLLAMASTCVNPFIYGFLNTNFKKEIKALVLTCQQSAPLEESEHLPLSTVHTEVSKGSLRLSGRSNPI

Sequence of Bovine arrestin-3 N-terminally fused to Venus (P32120 whole entry, the tested form may be a part): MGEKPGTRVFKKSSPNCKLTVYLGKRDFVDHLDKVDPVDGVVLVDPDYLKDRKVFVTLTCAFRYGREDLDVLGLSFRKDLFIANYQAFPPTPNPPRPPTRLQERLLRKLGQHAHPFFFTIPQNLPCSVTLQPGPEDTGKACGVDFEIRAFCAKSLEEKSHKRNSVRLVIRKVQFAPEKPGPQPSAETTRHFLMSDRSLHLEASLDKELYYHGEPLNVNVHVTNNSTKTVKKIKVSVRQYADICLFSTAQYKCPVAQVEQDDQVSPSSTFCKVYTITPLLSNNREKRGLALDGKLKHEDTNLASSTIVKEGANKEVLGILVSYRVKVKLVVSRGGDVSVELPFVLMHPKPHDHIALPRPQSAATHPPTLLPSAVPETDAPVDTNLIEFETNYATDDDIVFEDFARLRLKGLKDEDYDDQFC
Sequence of hY4R S^7.100/103A (P50391 whole entry S369A/S372A): as the sequence (P50391 whole entry, the tested form may be a part) above, with S369A, S372A counted along it
Sequence of hY4R deletion mutant Δ7.78, C-terminally fused to RLuc8 (human) (P50391 whole entry, stated change not applied, the tested form may be a part): as the sequence (P50391 whole entry, the tested form may be a part) above
Sequence of hY4R point mutant S^7.93/96A, C-terminally fused to RLuc8 (human) (P50391 whole entry, stated change not applied, the tested form may be a part): as the sequence (P50391 whole entry, the tested form may be a part) above
Sequence of hY4R deletion mutant Δ7.97, C-terminally fused to RLuc8 (human) (P50391 whole entry, stated change not applied, the tested form may be a part): as the sequence (P50391 whole entry, the tested form may be a part) above
Sequence of hY4R point mutant T^7.87/90A, C-terminally fused to RLuc8 (human) (P50391 whole entry, stated change not applied, the tested form may be a part): as the sequence (P50391 whole entry, the tested form may be a part) above
Sequence of hY4R point mutant E^7.78/79/81A, C-terminally fused to RLuc8 (human) (P50391 whole entry, stated change not applied, the tested form may be a part): as the sequence (P50391 whole entry, the tested form may be a part) above
Sequence of hY4R deletion mutant Δ7.93, C-terminally fused to RLuc8 (human) (P50391 whole entry, stated change not applied, the tested form may be a part): as the sequence (P50391 whole entry, the tested form may be a part) above
Sequence of hY4R point mutant S^7.100/103A, C-terminally fused to RLuc8 (human) (P50391 whole entry, change not shown, the tested form may be a part): as the sequence (P50391 whole entry, the tested form may be a part) above
Sequence of hY4R point mutant S^7.80/86A, C-terminally fused to RLuc8 (human) (P50391 whole entry, change not shown, the tested form may be a part): as the sequence (P50391 whole entry, the tested form may be a part) above

Molecule: Bovine arrestin-3 N-terminally fused to Venus (from UniProt P32120 1-420) (natural protein)
- arr-3 recruitment, maximum net BRET (% of WT) [1]: 95%
- arr-3 recruitment, maximum net BRET (% of WT) [2]: 25%
- arr-3 recruitment, maximum net BRET (% of WT) [3]: 1%
- arr-3 recruitment, maximum net BRET (% of WT) [4]: 174%
- arr-3 recruitment, maximum net BRET (% of WT) [5]: 33%
- arr-3 recruitment, maximum net BRET (% of WT) [6]: 49%
- arr-3 recruitment, maximum net BRET (% of WT) [7]: 186%
- arr-3 recruitment, maximum net BRET (% of WT) [8]: 51%

Molecule: TAMRA-hPP: hPP-derivative that was N-terminally modified with a TAMRA fluorophore
- TAMRA-hPP uptake (intracellular fluorescence) (hY4R S^7.100/103A): 78 ± 11%

Molecule: [^125I]-hPP: radioligand used in binding experiments
- cell surface expression ([^125I]-hPP binding) (hY4R point mutants): > 78%

Molecule: APLEPVYPGDNATPEQMAQYAADLRRYINMLTRPRY-NH2 (peptide, UniProt P01298 30-65, looked up, also: 125I label (position not given here)) [[^125I]-labelled human pancreatic polypeptide]
- specific binding (% of WT) [9]: 100%
